Among the data in ChEMBL document CHEMBL4033780, “Lipidated Brartemicin Analogues Are Potent Th1-Stimulating Vaccine Adjuvants” (J Med Chem, 2018) are Activity values, retold here.

The subject of series [1] is T1, C-type lectin domain family 4 member E (Homo sapiens), Q9ULY5 [R183A].
T1 sequence (whole entry): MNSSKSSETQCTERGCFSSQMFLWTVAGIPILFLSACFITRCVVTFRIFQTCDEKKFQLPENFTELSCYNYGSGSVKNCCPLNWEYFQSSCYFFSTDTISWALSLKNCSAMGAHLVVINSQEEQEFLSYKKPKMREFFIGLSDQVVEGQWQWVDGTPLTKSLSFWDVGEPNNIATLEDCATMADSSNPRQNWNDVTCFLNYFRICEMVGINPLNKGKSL
As to the kind of experiment: Agonist activity at human mincle R183A mutant expressed in NFAT-GFP reporter cells up to 3000 pmol after 18 hrs by flow cytometric analysis. In kind it is cell-based. The gist of the method:
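The hMincle R183A mutant, made by site-directed mutagenesis, was retrovirally introduced into 2B4 NFAT-GFP cells expressing FcRγ only. Cells were stimulated on plates coated with increasing ligand amounts for 18 h, and NFAT-GFP was read by flow cytometry. Mean of two independent experiments in duplicate (±SEM).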
On the technique in general: In flow cytometry, cells or beads pass a laser one at a time.

For series [2], the target named is T2, C-type lectin domain family 4 member E (Mus musculus) (UniProt Q9R0Q8).
T2 sequence (whole entry): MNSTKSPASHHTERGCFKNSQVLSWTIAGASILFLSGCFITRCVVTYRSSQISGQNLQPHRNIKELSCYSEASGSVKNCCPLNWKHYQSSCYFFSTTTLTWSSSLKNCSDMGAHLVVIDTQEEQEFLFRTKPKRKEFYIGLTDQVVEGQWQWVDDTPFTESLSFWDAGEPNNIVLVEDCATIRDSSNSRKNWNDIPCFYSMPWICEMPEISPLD
The series is described as follows: Agonist activity at mincle in wild type C57BL/6 mouse GM-CSF derived BMDM assessed as increase in IL-1beta release at 0.1 to 1 nmol after 24 hrs by sandwich ELISA. The gist of the method:
(§1)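 Wild-type or Mincle−/− C57BL/6 bone marrow was cultured 8 days with GM-CSF 50 ng/mL in complete RPMI. Macrophages were detached with Acutase and seeded on ligand-coated plates (0.1 or 1 nmol/well); LPS 100 ng/mL was used as comparator. Supernatant was taken at 24 h and TNF, IL-6, IL-1β and MIP-2 measured by sandwich ELISA. Representative of three experiments in triplicate (±SD).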

Series [3] concerns the target T2, C-type lectin domain family 4 member E (Mus musculus). The series is described as follows: Agonist activity at mincle in wild type C57BL/6 mouse GM-CSF derived BMDM assessed as increase in MIP2 release at 0.1 to 1 nmol after 24 hrs by sandwich ELISA. The gist of the method:
as §1

For series [4] the target is unchanged. As to the kind of experiment: Agonist activity at mincle in wild type C57BL/6 mouse GM-CSF derived BMDM assessed as increase in IL-6 release at 0.1 to 1 nmol after 24 hrs by sandwich ELISA. The gist of the method: as §1
(ELISA stands for enzyme-linked immunosorbent assay.)

For series [5] the target is unchanged. As to the kind of experiment: Agonist activity at mincle in wild type C57BL/6 mouse GM-CSF derived BMDM assessed as increase in TNF release at 0.1 to 1 nmol after 24 hrs by sandwich ELISA. The gist of the method:
as §1

The target is the same in series [6]. As to the kind of experiment: Agonist activity at mouse mincle coupled with FcRgamma expressed in 2B4-NFAT-GFP reporter cells up to 1 nmol after 18 hrs by flow cytometric analysis. In kind it is cell-based. The gist of the method: (§2)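 2B4 NFAT-GFP reporter cells expressing mouse or human Mincle plus FcRγ were placed on plates coated with ligand at 0.01, 0.1 or 1 nmol/well; cells expressing FcRγ only served as negative control. Ligand was coated from isopropanol, 0.05 mM, and solvent evaporated. After 18 h, cells were harvested, stained with propidium iodide and GFP read by flow cytometry. Mean of three experiments in duplicate (±SEM).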

In series [7] the target is T3, C-type lectin domain family 4 member E (Homo sapiens) (UniProt Q9ULY5).
T3 sequence (whole entry): T1 sequence (whole entry) with A183R
As to the kind of experiment: Binding affinity to recombinant human mincle extracellular domain fused with human IgG Fc expressed in HEK293T cells at 0.1 nmol by ELISA. The class given is cell-based. As to conditions: HEK-293T.

Series [8] deals with BMDM. The series is described as follows: Immunostimulatory activity in mincle-/- C57BL/6 mouse GM-CSF derived BMDM assessed as increase in IL-6 release at […] after 24 hrs by sandwich ELISA method. In kind it is functional, cell-based. The procedure, abridged: as §1
Series [9] has as its system BMDM. As to the kind of experiment: Immunostimulatory activity in mincle-/- C57BL/6 mouse GM-CSF derived BMDM assessed as increase in IL-1beta release at […] after 24 hrs by sandwich ELISA method. In kind it is functional, cell-based. The procedure, abridged: as §1
Series [10] has as its target T3, C-type lectin domain family 4 member E (Homo sapiens). The series is described as follows: Agonist activity at human mincle coupled with FcRgamma expressed in 2B4-NFAT-GFP reporter cells up to 1 nmol after 18 hrs by flow cytometric analysis. In kind it is cell-based. The gist of the method:
as §2

The test system of series [11] is BMDM. The series is described as follows: Immunostimulatory activity in mincle-/- C57BL/6 mouse GM-CSF derived BMDM assessed as increase in TNF release at […] after 24 hrs by sandwich ELISA method. The class given is functional, cell-based. The gist of the method:
as §1

Series [12] can be described thus: Toxicity in Atlantic horseshoe crab blood limulus amebocyte lysate by chromogenic endotoxin test. As to conditions: limulus polyphemus. The procedure, abridged: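 Endotoxin was measured by chromogenic Limulus amebocyte lysate assay at a sensitivity of ≤0.1 EU/mL.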
Series [13] addresses T2, C-type lectin domain family 4 member E (Mus musculus). The series is described as follows: Binding affinity to recombinant mouse mincle extracellular domain fused with human IgG Fc expressed in HEK293T cells at 0.1 nmol by ELISA. The class given is cell-based. As to conditions: HEK-293T.
Series [14] has as its system BMDM. The series is described as follows: Immunostimulatory activity in mincle-/- C57BL/6 mouse GM-CSF derived BMDM assessed as increase in MIP2 release at […] after 24 hrs by sandwich ELISA method. In kind it is functional, cell-based. The procedure, abridged: as §1

Substitutions are numbered along the chain they refer to. Active and inactive are the calls of the source. No cut-off for these calls is given here.

Turning to `CCCCCCCCCCCCCCCCCCCCCCCCCC(O)C(CCCCCCCCCCC1CC1CCCCCCCCCCCCCCCCCC)C(=O)OC[C@H]1O[C@H](O[C@H]2O[C@H](COC(=O)C(CCCCCCCCCCCCCCCCCCCCCCCC)C(O)CCCCCCCCCCCC3CC3CCCCCCCCCCCCCCCCCC)[C@@H](O)[C@H](O)[C@H]2O)[C@H](O)[C@@H](O)[C@@H]1O` (stereo partly specified), the result in series [1], in series [2], in series [3], in series [4] and in series [5] was Active.

In the case of `CCCCCCCOc1ccc(C(=O)OC[C@H]2O[C@H](O[C@H]3O[C@H](COC(=O)c4ccc(OCCCCCCC)cc4)[C@@H](O)[C@H](O)[C@H]3O)[C@H](O)[C@@H](O)[C@@H]2O)cc1`, the outcome in series [6], in [7], in series [2], in series [3], in series [10] and in [13] was Active. For the same compound, the result in series [4] and in series [5] was Active. In addition, the outcome with BMDM [8], in the series on BMDM [9], in the series with BMDM [11] and in the series with BMDM [14] was inactive. Moreover, in series [12], the Activity entry is recorded as “<= 0.1 EU/ml”.

Regarding `CCCCCCCOc1ccc(C(=O)OC[C@H]2O[C@H](O[C@H]3O[C@H](COC(=O)c4ccc(OCCCCCCC)cc4O)[C@@H](O)[C@H](O)[C@H]3O)[C@H](O)[C@@H](O)[C@@H]2O)c(O)c1`, the outcome in series [6], in series [7], in series [2], in [3], in series [10] and in [13] was Active. The result in [4] and in [5] was Active. In addition, the outcome in the series with BMDM [8], in the series on BMDM [9], in the series with BMDM [11] and with BMDM [14] was inactive. The Activity result in series [12] was “<= 0.1 EU/ml”.
